RAM network inh = inhibitors of the yeast RAM network, primary screen, dse1pr::URA3 reporter, 5-FOA selection; inhibition, % at 50 µM; 190,000 tested, 1.8% active; S. cerevisiae dse1pr::URA3 reporter, 5-FOA growth OD615, 2 d; analog-sensitive cbk1-as2 kinase mutant strain; AID 868, 2007;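 active means inhibition above a set limit, 3 SD over mean compound inhibition, cut at about 8.4% in these data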;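 further: 0% = DMSO-only wells with no growth and 100% = 10 µM 1-NA-PP1 full growth; inhibition rescues growth on 5-FOA so higher OD means more RAM inhibition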
Measles CPE = compounds protecting cells from measles virus cytopathic effect, primary screen, measles RdRp inhibitor project, single point, MLSMR library, absorbance. protection (pct of control), % at 4 µM. Measles virus-infected cells, CPE protection. 140,000 tested, 1.5% active; in the data active means protection mostly above about 24%, no sharp cut-off; inactive means mostly below about 26%
Yeast life ext = compounds extending yeast replicative lifespan, primary screen, S. cerevisiae, OD615; S. cerevisiae growth with nicotinamide; deaD strain in restrictive glucose medium; inhibition of the nicotinamide effect, % at 10 µM; 130,000 tested, 0.68% active; AID 775, 2007;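 active means inhibition above a set limit, placed 3 SD over the median of all compounds, cut at about 26% in these data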;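 further: 0% = nicotinamide-treated wells and 100% = cells grown without nicotinamide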
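Material: Modified budding yeast, DeaD strain | Medium: Restrictive glucose medium | Probe or stimulus: 1.5 mM nicotinamide | Dosing: Single dose 10 µM compound, 0.25% DMSO | Times: 48 h at 30 °C | Technique: OD615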
BB579 growth dn = growth inhibitors of yeast BB579 in restrictive medium, primary screen, yeast lifespan-shortening project, S. cerevisiae; OD615, 48 h; inhibition, % at 10 µM; 140,000 tested, 0.51% active;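 active means inhibition above a set limit, 3 SD over the mean compound inhibition, cut at about 44% in these data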
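System: Saccharomyces cerevisiae DeaD strain BB579, replicative lifespan model yeast | Buffer or medium: Restrictive glucose-based CSMM-D medium | Times: 4 h preincubation and 48 h exposure at 30 °C | Detection: OD615 turbidity measurement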
* hit, by the source's call; x = no result shown. Rows were chosen to be rich in hits. Some 3.6% of all compounds tested hit in one or more screens of this group.

SMILES	RAM network inh	Measles CPE	Yeast life ext	BB579 growth dn
COC(=O)c1cc(NC(=O)CC2SCCNC2=O)cc(C(=O)OC)c1 (configuration not stated)	2.3	48.0*	-11.3	0.3
CCOC(=O)c1c(-c2cccc([N+](=O)[O-])c2)csc1NC(=O)C1CC1	6.4	3.8	-14.1	-45.0
O=C(NC(=S)Nc1ccccc1N1CCCC1)c1cccc(F)c1	2.3	x	x	x
Cc1ccc(N(Cc2ccc(C(=O)NC3CCCCC3)cc2)S(C)(=O)=O)cc1C	5.3	103.4*	-10.2	-42.1
Cc1c(Cl)c([N+](=O)[O-])nn1CCCC(=O)Nc1c(Cl)cccc1Cl	9.9*	2.3	3.7	-66.9
CC(=O)N1c2ccc3ccccc3c2C(C)CC12CCCCC2 (configuration not stated)	10.2*	12.4	20.0	-33.9
CC1CC(C)CN(c2ccc(-n3cnnn3)cc2[N+](=O)[O-])C1 (configuration not stated)	1.3	4.8	-23.9	-52.4
Cc1cccc(C)c1NC(=O)C1c2cccc[n+]2CC(=O)N1Cc1cccs1 (configuration not stated)	1.5	x	x	x
COc1cccc(-n2c(=O)[nH]cc(C(=O)Nc3ccc4c(c3)OCCO4)c2=O)c1	8.8*	6.6	-0.7	-64.0
CC12CCC(C(=O)Nc3nc4ccc(Br)cc4s3)(OC1=O)C2(C)C (configuration not stated)	-0.1	x	x	x
COc1cc(/C=N/n2c(C)n[nH]c2=S)ccc1OCc1ccc(F)cc1	2.6	121.8*	1.1	-10.5
O=C(NNC(=O)c1cccc(O)c1)Nc1ccc([N+](=O)[O-])cc1	4.1	x	x	x
CCN(CC)CC(=O)Nc1sc(C)c(C)c1C(=O)c1ccc(C)cc1	1.5	x	x	x
COC(=O)C1=C(C)N=c2s/c(=C/c3cccs3)c(=O)n2C1c1cccs1 (configuration not stated)	9.2*	4.2	-17.8	-57.8
Cc1ccc(Oc2cc(C)nc(-c3ccccc3O)n2)cc1	9.4*	12.4	-14.7	-32.9
c1cc2c(cc1C1CCCCC1)c1c3n2CCCNC3CCC1 (configuration not stated)	-0.9	0.3	x	68.1*
Fc1ccc(CN2CCN(c3ncccn3)CC2)cc1	2.0	36.0*	-13.1	-64.2
Cc1ccc(S(=O)(=O)n2[nH]c(=O)c(CCO)c2C)cc1	1.9	x	x	x
Nc1c(C(=O)c2ccccc2O)cnn1-c1ccc(S(=O)(=O)N2CCOCC2)cc1[N+](=O)[O-]	3.5	x	x	x
COc1cc(S(=O)(=O)NC2CCCCC2)c(C)cc1C	-0.1	x	x	x
Cc1ccc(NC(=O)CN(C)S(=O)(=O)c2cccc3cccnc23)cc1	1.0	49.3*	-8.5	15.3
CC1(C)CC(=O)C(C=Nc2ccc(NC3=C(C#N)C(=O)CC(C)(C)C3)cc2)=C(O)C1	4.4	x	x	x
Oc1c(I)cc(I)c2cccnc12	-0.7	46.6	-4.0	82.9*
Cc1ccc(-c2c(C(=O)NNC(=S)NCC3CCCO3)csc2C)cc1 (configuration not stated)	2.2	x	x	x
COc1ccc(C)cc1S(=O)(=O)N1CCC(C(=O)NCCc2ccccc2)CC1	0.2	4.8	27.9*	8.5
SMILES	RAM network inh	Measles CPE	Yeast life ext	BB579 growth dn
CCCCNC(=O)C1C2C=CC3(CN(Cc4ccc(C)cc4)C(=O)C13)O2 (configuration not stated)	1.4	4.3	-6.1	-19.2
COc1cc(/C=C(\C#N)c2nc3c(s2)CCCC3)ccc1O	9.6*	7.4	-9.4	-6.4
CCCOc1ccc(/C=N/Nc2cccc([N+](=O)[O-])c2)c(O)c1	8.9*	4.7	-0.8	-65.1
C=C(C)C1CC=C(C)/C(=N\NC(=O)CCc2ccccc2)C1 (configuration not stated)	2.6	32.2	3.5	-31.4
COc1ccc(C(C)=O)cc1COc1ccc([N+](=O)[O-])c(C)c1	8.6*	x	x	x
O=C(COC(=O)c1n[nH]c2ccccc12)Nc1ccc(S(=O)(=O)N2CCCC2)cc1	3.4	70.6*	-11.5	-40.8
COc1ccc(-c2nc3ccccc3c(=O)n2CCN2CCOCC2)cc1	1.2	7.3	2.7	-43.4
C=CCON/C(CCC)=C1\C(=O)C(C(=O)OC)C(C)(C)CC1=NC (configuration not stated)	4.2	x	x	x
COC(=O)c1cn(C(=O)c2cccc(C)c2)c2ccccc12	1.6	x	x	x
CCOC(CCNC(=O)c1cn(-c2cccc(C)n2)cn1)OCC	3.8	33.6*	-16.3	-17.8
CCC(CC)=NNc1cccc([N+](=O)[O-])c1	0.9	2.5	-3.2	-13.3
O=C(NCC1CCCO1)c1ccc(COc2ccc(F)cc2)o1 (configuration not stated)	1.3	31.7*	-14.6	16.1
COC(=O)c1ccccc1NC(=S)NC(=O)COc1ccc(C(C)C)cc1	9.2*	4.2	2.8	-24.9
CC(=O)/C(=N\Nc1ccc(C)cc1)N1CCOCC1	-1.6	2.5	-13.3	92.3*
CCCC[C@H](CN(N=O)[C@@H](Cc1ccccc1)CN(C)N=O)N(CCc1ccccc1)N=O	8.9*	x	x	x
O=C(COc1ccc(Br)cc1Cl)NC1CCCCC1	8.9*	1.0	3.5	-28.1
c1ccc2c(c1)C(=Nn1cnnc1)c1ccccc1-2	1.4	3.1	-19.1	54.2*
Cc1cc(C(=O)N/N=C/c2cccs2)no1	1.2	19.9	1.4	-26.3
Cc1nn(-c2ccc(F)cc2)c(Cl)c1/C=C1\C(=O)Nc2ccccc21	8.6*	3.5	-0.7	-30.6
COc1cccc(NC(=S)N2CCn3cccc3C2c2cccnc2)c1 (configuration not stated)	0.1	x	x	x
Nc1[nH]nc2c1NN(c1ccc(Cl)cc1Cl)N2	-0.9	10.6	-3.8	-47.0
O=C(c1ccccc1)C1C(=O)c2ccccc2C1=O	-1.4	11.3	26.7*	-9.1
COc1cccc(CN(Cc2cccnc2)S(=O)(=O)c2ccc(-n3cnnn3)c(C)c2)c1	0.3	8.5	2.9	-26.5
CC1(C(=O)NCCN2CCOCC2)C=CC2(CCCCC2)N1C(=O)c1ccccc1 (configuration not stated)	1.5	4.0	-4.0	-47.3
COC(=O)c1c(NC(=O)Cc2cccs2)sc(C(=O)N2CCCCC2)c1C	10.3*	5.2	28.6*	-35.8
SMILES	RAM network inh	Measles CPE	Yeast life ext	BB579 growth dn
CC(Sc1nc(-c2ccc(F)cc2)cs1)C(=O)Nc1ccc(Cl)cn1 (configuration not stated)	10.2*	0.1	2.0	-25.8
CCSc1nnc(NC(=O)c2cc(OC)c(OC)c(OC)c2)s1	1.1	x	x	x
CC(C(=O)Nc1ccccc1-c1ccccc1)N(C)Cc1nc2ccccc2c(=O)[nH]1 (configuration not stated)	1.2	x	x	x
COc1ccccc1N1CCN(C(C)C(=O)Nc2ccc(S(=O)(=O)N3CCOCC3)cc2)CC1 (configuration not stated)	0.4	x	x	x
O=c1cc(O)c2c(=O)n(Cc3ccccc3)c3ccccc3c2o1	4.2	x	x	x
COc1ccccc1C1=NOC(COC(=O)c2ccc(Br)cc2)C1 (configuration not stated)	10.5*	4.6	-0.7	-62.1
C/C(=N/NC(=O)c1cc2ccccc2cc1O)C1C(=O)c2ccccc2C1=O	0.8	28.4	0.8	-39.0

Screening results from PubChem BioAssay.
